Data as given in ChEMBL document CHEMBL1131090, “Discovery of N-[2-[5-[Amino(imino)methyl]-2-hydroxyphenoxy]-3, 5-difluoro-6-[3-(4, 5-dihydro-1-methyl-1H-imidazol-2-yl)phenoxy]pyridin-4-yl]-N-methylgl y cine (ZK-807834): a potent, selective, and orally active inhibitor of the blood coagulation enzyme factor Xa” (J Med Chem, 1998).

Experiments:
[1] = plasma concentration was measured against the Nonhuman primates (baboon) using FXa inhibition assay after 6 h; uM; format: ADME, organism-based, Papio
Method in brief: (§1)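 Baboons received a 10 mg/kg oral dose in 1.5% carboxymethylcellulose plus 1% Tween 80 via nasogastric tube (2–4 animals per compound). Plasma inhibitor concentration was determined at the stated times by FXa inhibition assay.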

[2] = Inhibitor plasma concentration was measured in dogs on 10 mg/kg oral dosing after 2 hr administration; uM; format: ADME, organism-based, Canis lupus familiaris; parameters: dose 10 mg/kg, route oral; conditions: dog
Method in brief: (§2)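 Conscious beagles (10–16 kg) were given 10 mg/kg by oral gavage as homogeneous solutions in aqueous acid (n = 3). Plasma inhibitor concentrations were measured at the stated times by an ex vivo FXa inhibition activity assay. For ester/acid pairs, the value is the total ester plus acid concentration.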

Serine protease 1 = target: T1, Serine protease 1 (Bos taurus, UniProt P00760); assay: Inhibitory potency was measured against bovine trypsin.
T1 sequence (P00760 whole entry): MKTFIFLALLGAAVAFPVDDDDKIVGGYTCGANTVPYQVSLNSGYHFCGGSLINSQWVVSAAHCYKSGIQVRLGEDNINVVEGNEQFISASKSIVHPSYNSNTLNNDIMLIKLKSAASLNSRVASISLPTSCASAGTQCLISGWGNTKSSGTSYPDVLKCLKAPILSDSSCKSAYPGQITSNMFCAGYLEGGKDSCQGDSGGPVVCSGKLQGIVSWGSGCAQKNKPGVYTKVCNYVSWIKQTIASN

[3] = plasma concentration was measured against the Nonhuman primates (cynomolgus monkey) using HPLC after 1 hr; uM
Prothrombin = Prothrombin (Homo sapiens, UniProt P00734); assay: Inhibitory potency was measured against human thrombin
Method in brief: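 Purified human thrombin (16 nM final) was assayed chromogenically with S-2302 (300 μM final) in 50 mM Tris-HCl pH 7.5, 150 mM NaCl, 2.5 mM CaCl2, 0.1% PEG 6000 at room temperature. Varying inhibitor concentrations were tested at a substrate level equal to Km, assuming a competitive mechanism, to derive Ki.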

[4] = plasma concentration was measured against the Nonhuman primates (baboon) using FXa inhibition assay after 1 hr; uM; format: ADME, organism-based, Papio; method in brief: as §1
[5] = plasma concentration was measured against the Nonhuman primates (baboon) using FXa inhibition assay after 4 hr; uM; format: ADME, organism-based, Papio; method in brief: as §1
[6] = Inhibitor plasma concentration was measured in dogs on 10 mg/kg oral dosing after 4 hr administration; uM; format: ADME, organism-based, Canis lupus familiaris; parameters: dose 10 mg/kg, route oral; conditions: dog; method in brief: as §2
Coagulation factor X = Coagulation factor X (Homo sapiens, UniProt P00742); assay: Inhibitory potency was measured against human coagulation factor X
Coagulation factor X, sequence (P00742 41-179 limits assumed): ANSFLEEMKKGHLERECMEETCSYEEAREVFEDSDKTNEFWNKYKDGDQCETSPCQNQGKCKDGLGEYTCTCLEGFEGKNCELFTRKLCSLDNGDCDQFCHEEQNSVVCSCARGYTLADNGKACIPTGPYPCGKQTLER
Coagulation factor X, sequence (P00742 235-488 limits assumed): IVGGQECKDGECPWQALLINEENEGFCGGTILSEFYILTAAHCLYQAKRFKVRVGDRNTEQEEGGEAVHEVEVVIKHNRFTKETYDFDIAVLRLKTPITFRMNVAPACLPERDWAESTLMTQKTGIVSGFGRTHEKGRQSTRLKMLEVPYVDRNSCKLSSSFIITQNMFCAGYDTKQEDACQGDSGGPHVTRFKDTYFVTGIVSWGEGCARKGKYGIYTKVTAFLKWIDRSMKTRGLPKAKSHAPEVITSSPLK

[7] = Prothrombin time concentration to give a 2-fold extension activity against pooled lyophilized human plasma.; format: functional
Method in brief: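 Prothrombin time was measured in pooled lyophilized human plasma with Thromboplastin IS on an automated coagulation analyzer. The value is the inhibitor concentration that doubles PT.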

[8] = plasma concentration was measured against the Nonhuman primates (baboon) using FXa inhibition assay after 3 hr; uM; format: ADME, organism-based, Papio; method in brief: as §1
[9] = Inhibitor plasma concentration was measured in dogs on 10 mg/kg oral dosing after 1 hr administration; uM; format: ADME, organism-based, Canis lupus familiaris; parameters: dose 10 mg/kg, route oral; conditions: dog; method in brief: as §2
[10] = plasma concentration was measured against the Nonhuman primates (baboon) using FXa inhibition assay after 2 hr; uM; format: ADME, organism-based, Papio; method in brief: as §1
[11] = plasma concentration was measured against the Nonhuman primates (cynomolgus monkey) using HPLC after 3 hr; uM
[12] = plasma concentration was measured against the Nonhuman primates (cynomolgus monkey) using HPLC after 4 hr; uM
[13] = plasma concentration was measured against the Nonhuman primates (cynomolgus monkey) using HPLC after 2 hr; uM

SMILES	Ki (Serine protease 1) [nM]	Ki (Prothrombin) [nM]	Ki (Coagulation factor X) [nM]	other results
N=C(N)c1ccc(Oc2cccc(Oc3ccc(C(=N)N)cc3)n2)cc1	2800	550	400	–
CCOC(=O)[C@@H]1C[C@@H](Oc2c(F)c(Oc3cccc(C4=NCCN4C)c3)nc(Oc3cc(C(=N)N)ccc3O)c2F)CN1	330	140	0.43	concentration at 6 h [1]: 300 nM; concentration at 2 h [2]: 3400 nM; concentration at 2 h [10]: 300 nM; concentration at 1 h [4]: 200 nM; concentration at 4 h [5]: 500 nM; concentration at 4 h [6]: 2600 nM; PT extension [7]: 300 nM; concentration at 3 h [8]: 600 nM; concentration at 1 h [9]: 3500 nM
CCOC(=O)CN(C)c1c(F)c(Oc2cccc(C3=NCCN3C)c2)nc(Oc2cc(C(=N)N)ccc2O)c1F	240	630	0.26	concentration at 2 h [2]: 200 nM; concentration at 4 h [6]: 100 nM; PT extension [7]: 630 nM; concentration at 1 h [9]: 200 nM
Cc1c(F)c(Oc2cccc(CN(C)C)c2)nc(Oc2cccc(C(=N)N)c2)c1F	–	22000	640	–
Cc1c(F)c(Oc2cccc(C(=N)N)c2)nc(Oc2cccc(C(=N)N)c2)c1F	810	22000	13	–
N=C(N)c1ccc(Oc2nc(Oc3ccc(C(=N)N)cc3)c(Cl)cc2Cl)cc1	2700	1400	620	–
Cc1c(F)c(Oc2ccccc2)nc(Oc2cccc(C(=N)N)c2)c1F	–	> 5000	> 5000	–
CNC(=O)c1cccc(Oc2nc(Oc3cccc(C(=N)N)c3)c(F)c(C)c2F)c1	–	–	1300	–
N=C(N)c1cccc(Oc2nc(Oc3cccc(C(=N)N)c3)c(Cl)cc2Cl)c1	2100	> 5000	130	–
N=C(N)c1cccc(Oc2cccc(Oc3cccc(C(=N)N)c3)n2)c1	1100	14000	53	–
CN(C)C(=O)c1cccc(Oc2nc(Oc3cc(C(=N)N)ccc3O)c(F)c(N(C)CC(=O)O)c2F)c1	1100	4500	0.41	concentration at 2 h [2]: 400 nM; PT extension [7]: 1000 nM; concentration at 1 h [9]: 300 nM
CN(C)C(=O)c1cccc(Oc2cc(C(=O)O)cc(Oc3cc(C(=N)N)ccc3O)n2)c1	300	1100	3.9	–
Cn1ccnc1-c1cccc(Oc2cc(C(=O)O)cc(Oc3cc(C(=N)N)ccc3O)n2)c1	660	180	9	–
COc1ccc(C(=N)N)cc1Oc1nc(Oc2cccc(C(=O)N(C)C)c2)c(F)c(C)c1F	4300	> 5000	740	–
N=C(N)c1ccc(Oc2cccc(Oc3cccc(C(=N)N)c3)n2)cc1	1900	1200	130	–

Further lines, with some results ahead:

Ki (Serine protease 1) [nM]	Ki (Prothrombin) [nM]	Ki (Coagulation factor X) [nM]	SMILES	other results
330	125	0.24	CN1CCN=C1c1cccc(Oc2nc(Oc3cc(C(=N)N)ccc3O)c(F)c(OC3CCN(CC(=O)O)CC3)c2F)c1	concentration at 6 h [1]: 700 nM; concentration at 2 h [2]: 3800 nM; concentration at 1 h [3]: 100 nM; concentration at 1 h [4]: 100 nM; concentration at 4 h [5]: 200 nM; concentration at 4 h [6]: 1200 nM; PT extension [7]: 220 nM; concentration at 3 h [8]: 100 nM; concentration at 1 h [9]: 5500 nM
1200	1400	26	N=C(N)c1ccc(O)c(Oc2cc(C(=O)O)cc(Oc3cccc(-n4ccnc4)c3)n2)c1	–
1100	1100	–	Cc1c(F)c(Oc2cccc(C(=O)N(C)C)c2)nc(Oc2cc(C(=N)N)ccc2O)c1F	–
1200	37000	24	N=C(N)c1cccc(Oc2nc(Oc3cccc(C(=N)N)c3)c(F)cc2F)c1	–
1400	> 5000	85	N=C(N)c1ccc(O)c(Oc2cc(C(=O)O)cc(Oc3cccc(C4=NCCN4)c3)n2)c1	–
1900	2600	160	Cc1c(F)c(Oc2cccc(C(=N)N)c2)nc(Oc2cccc(N(C)C)c2)c1F	–
770	192	0.65	CN(C)C(=O)c1cccc(Oc2nc(Oc3cc(C(=N)N)ccc3O)c(F)c(OC3CCN(CC(=O)O)CC3)c2F)c1	concentration at 2 h [2]: 100 nM; PT extension [7]: 850 nM; concentration at 1 h [9]: 300 nM
570	27000	59	N=C(N)c1cccc(Oc2cc(C(=O)O)cc(Oc3cccc(C(=N)N)c3)n2)c1	–
220	810	2.4	CN1CCN=C1c1cccc(Oc2cc(C(=O)O)cc(Oc3cc(C(=N)N)ccc3O)n2)c1	–
550	2300	14	Cc1c(F)c(Oc2cccc(C(=O)N(C)C)c2)nc(Oc2cc(C(=N)N)ccc2N)c1F	–
300	190	0.31	CCOC(=O)CN1CCC(Oc2c(F)c(Oc3cccc(C4=NCCN4C)c3)nc(Oc3cc(C(=N)N)ccc3O)c2F)CC1	concentration at 2 h [2]: 300 nM; concentration at 4 h [6]: 200 nM; PT extension [7]: 240 nM; concentration at 1 h [9]: 300 nM
2700	15000	80	Cc1c(F)c(Oc2cccc(C(=N)N)c2)nc(Oc2cccc(C(=O)N(C)C)c2)c1F	–
740	280	0.71	CCOC(=O)[C@@H]1C[C@@H](Oc2c(F)c(Oc3cccc(C(=O)N(C)C)c3)nc(Oc3cc(C(=N)N)ccc3O)c2F)CN1	concentration at 2 h [2]: 200 nM; concentration at 4 h [6]: 100 nM; PT extension [7]: 1400 nM; concentration at 1 h [9]: 300 nM
33	–	0.66	N=C(N)c1ccc(/C=C2/CCCC/C(=C/c3ccc(C(=N)N)cc3)C2=O)cc1	–
> 5000	> 5000	280	Cc1c(F)c(Oc2cccc(C(=N)N)c2)nc(Oc2cccc(C(N)=O)c2)c1F	–
280	2000	–	CN1CCN=C1c1cccc(Oc2nc(Oc3cc(C(=N)N)ccc3O)c(F)c(N(C)CC(=O)O)c2F)c1 [FIDEXABAN]	concentration at 6 h [1]: 1000 nM; concentration at 2 h [2]: 2100 nM; concentration at 1 h [3]: 200 nM; concentration at 2 h [10]: 600 nM; concentration at 1 h [4]: 300 nM; concentration at 4 h [5]: 1100 nM; concentration at 4 h [6]: 700 nM; concentration at 3 h [11]: 700 nM; PT extension [7]: 230 nM; concentration at 4 h [12]: 1200 nM; concentration at 3 h [8]: 900 nM; concentration at 1 h [9]: 3000 nM; concentration at 2 h [13]: 500 nM
310	250	0.33	CN1CCN=C1c1cccc(Oc2nc(Oc3cc(C(=N)N)ccc3O)c(F)c(O[C@H]3CN[C@H](C(=O)O)C3)c2F)c1	concentration at 2 h [2]: 2200 nM; concentration at 4 h [6]: 800 nM; PT extension [7]: 670 nM; concentration at 1 h [9]: 3200 nM
